According to PMC9197538 (CPT: Pharmacometrics & Systems Pharmacology, 2022):

Tests used:
[1] = assay type: in vivo, human
Procedure, shortened: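 Joint semi-mechanistic fit of plasma data for the parent and two active metabolites, from healthy-volunteer single doses (20–160 mg) and patient q.d. dosing. Parent: two compartments, three absorption transit compartments. Metabolites: two and one compartments. An enzyme compartment's production follows Emax/EC50 on the molar sum, assuming equal molar potency. IIV is exponential, log-normal. BLOQ handled by modified M6.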

[2] = Model-based simulations of exposure; parameters: species or system human; settings: age 18–86 years, race, sex, body weight 37.3–132 kg, mild‐to‐moderate renal impairment, mild‐to‐moderate hepatic impairment
[3] = test system: EGFRex20ins‐positive mNSCLC; settings: 160 mg q.d., cited from earlier work
[4] = after single‐dose administration; cited from earlier work
[5] = single oral dose radiolabeled mobocertinib 160 mg; cited from earlier work
[6] = cited from earlier work
[7] = low‐fat or high‐fat meal compared with fasting; cited from earlier work
[8] = test system: CYP3A; settings: cited from earlier work
[9] = no reference given; cited from earlier work
[10] = final population PK model, untransformed parameter
[11] = platinum‐pretreated patients with EGFRex20ins‐positive mNSCLC

SMILES: C=CC(=O)Nc1cc(Nc2ncc(C(=O)OC(C)C)c(-c3cn(C)c4ccccc34)n2)c(OC)cc1N(C)CCN(C)C [mobocertinib]
- IIV CL/F [1, 10]: 49.6%
- IIV Ka (interindividual variability) [1, 10]: 45.7%
- IIV Vc/F [1, 10]: 48.7%
- Ka, absorption rate constant [1, 10]: 2.12 h⁻¹
- Residual variability, additive error on log scale [1, 10]: 41.4%
- Kenz, rate constant for enzyme synthesis/degradation ([1]; final population PK model, enzyme (auto-induction) compartment): 0.00392 h⁻¹
- Emax, maximal induction effect ([1]; final population PK model, enzyme compartment, molar sum of the three moieties): 0.781
- Vd/F ([1]; human, plasma, oral, Vss/F, apparent volume of distribution at steady state, geometric mean (%CV 38%), derived from the final population PK model): 3510 L
- effect of covariates on mobocertinib PK [2]: No clinically meaningful differences
- median duration of response per IRC [3]: 17.5 months
- median overall survival [3]: 24.0 months
- confirmed objective response rate (ORR) per independent review committee (IRC) [3, 11]: 28%
- confirmed objective response rate (ORR) per investigators [3, 11]: 35%
- mean half‐life [4]: 20 h
- dose recovered in feces [5]: ~ 76%
- dose recovered in urine [5]: 4%
- percentage of administered dose recovered in feces as this moiety [5]: ~ 6%
- percentage of administered dose recovered in urine as this moiety [5]: ~ 1%
- decrease of molar sum AUC0–∞ ([6]; co‐administration with strong CYP3A inducer rifampin): 95%
- increase of molar sum AUC0–∞ of mobocertinib, AP32960, and AP32914 ([6]; co‐administration with strong CYP3A inhibitor itraconazole): 527%
- food effect on molar sum AUC [7]: no clinically meaningful differences
- CYP3A substrate and inducer status (in vitro) [8]: both substrates and inducers of CYP3A
- CYP3A inhibition and induction (in vitro) ([8]; ref data on file, Takeda Development Center Americas): inhibitors and inducers of CYP3A
- Biopharmaceutics Classification System class [9]: Class 1
- permeability [9]: high permeability
- solubility [9]: highly soluble
